Experimental data: ChEMBL document CHEMBL1124226, “Benzothiopyranoindazoles, a new class of chromophore modified anthracenedione anticancer agents. Synthesis and activity against murine leukemias” (J Med Chem, 1988); call rule not given here

Legend:
P388 [1] = assay: In vivo for the optimal dose for activity against P388 leukemia per injection; assay type: functional, Mus musculus
Outline: (§1)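 P388 leukemia in mice, drug given ip on days 1-5 (Q01D×5, IP/IP, NCI testing protocol). Optimum response taken over doses, expressed as mg/kg per injection. Read-outs are %T/C survival and net log cell kill (Schabel method). Cured mice are included in the %T/C and net kill calculations.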

P388 [2] = assay: Percentage T/C survival (treated vs control) against P388 leukemia (day 30 surv); assay type: functional, Mus musculus; outline: as §1
L1210 [3] = assay: In vitro for its inhibitory activity against murine L1210 leukemia; Inactive; assay type: functional, cell-based, Mus musculus
P388 leukemia (mouse) = assay: Net log value for P388 leukemia cell kill in mice was determined
Mus musculus [4] = assay: The compound was evaluated in vivo for the optimal dose for activity against murine B-16 melanoma; assay type: functional
Outline: (§2)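 Murine B-16 melanoma in vivo. Optimal dose given as mg/kg per injection. Response is % T/C survival, with day-60 survivors reported as number per group (of 10 or 6).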

Mus musculus [5] = species on record: Mus musculus; assay: % T/C survival against murine B-16 melanoma (day 60 surv); assay type: functional; outline: as §2
L1210 [6] = assay: In vitro for its inhibitory activity against murine L1210 leukemia; assay type: functional, cell-based; conditions: Mus musculus

Row | Structure (SMILES) | Dose (P388 [1]) | T/C (P388 [2]) | IC50 (L1210 [3]) | Net log cell kill (P388 leukemia (mouse)) | Dose (Mus musculus [4]) | T/C (Mus musculus [5]) | IC50 (L1210 [6])
1 | CCN(CC)CCn1nc2c3c(c(NCCN4CCOC4=O)ccc31)Sc1ccc(OC)cc1-2.Cl.O | 100 mg/kg | 220% | Not Active | 6 | – | – | –
2 | O=C1c2c(O)ccc(O)c2C(=O)c2c(NCCNCCO)ccc(NCCNCCO)c21 [MITOXANTRONE] | 1.25 mg/kg | 291% | – | – | 0.6 mg/kg | 265% | –
3 | O=C1OCCN1CCNc1ccc2c3c(nn2CCNCCO)-c2ccccc2Sc13 | – | – | – | – | – | – | 0.54 µM
4 | CCN(CC)CCn1nc2c3c(c(NCCN)ccc31)Sc1cc(O)ccc1-2.Cl.O | 6.3 mg/kg | 280% | – | – | 7.5 mg/kg | 281% | 0.071 µM
5 | CCN(CC)CCn1nc2c3c(c(NCCN)ccc31)S(=O)(=O)c1ccccc1-2.Cl.O | 100 mg/kg | 159% | – | 1.8 | – | – | 1.2 µM
6 | Cl.O.O=S1(=O)c2ccccc2-c2nn(CCNCCO)c3ccc(NCCNCCO)c1c23 | 200 mg/kg | 168% | Not Active | 2.5 | – | – | –
7 | CCN(CC)CCn1nc2c3c(c(NCCN)ccc31)Sc1c(O)cccc1-2.Cl.O | 6.3 mg/kg | 122% | Not Active | -0.9 | – | – | –
8 | CN(C)CCCn1nc2c3c(c(N)ccc31)Sc1ccccc1-2.Cl.O | 100 mg/kg | 197% | – | 4 | – | – | 2 µM
9 | Cl.NCCn1nc2c3c(c(N)ccc31)Sc1ccccc1-2 | 12.5 mg/kg | 181% | – | 3.1 | – | – | 0.1 µM
10 | CC(=O)OCCN(CCn1nc2c3c(c(N)ccc31)Sc1ccccc1-2)C(C)=O.Cl | 400 mg/kg | 117% | Not Active | -1.3 | – | – | –
11 | CC(=O)NCCn1nc2c3c(c(NCCN4CCOC4=O)ccc31)Sc1ccccc1-2 | 12.5 mg/kg | 100% | Not Active | -1.6 | – | – | –
12 | CCN(CC)CCn1nc2c3c(c(N)ccc31)Sc1ccccc1-2 | 25 mg/kg | – | – | 2.2 | 12 mg/kg | 112% | 0.1 µM
13 | CCN(CC)CCn1nc2c3c(c(N)ccc31)Sc1cc(OC)ccc1-2.Cl.O | – | – | Not Active | – | – | – | –
14 | CCN(CC)CCn1nc2c3c(c(NCCNC(=O)OC(C)(C)C)ccc31)Sc1cc(OC)ccc1-2 | 6.3 mg/kg | 93% | Not Active | – | – | – | –
15 | Cl.NCCn1nc2c3c(c(NCCNCCO)ccc31)Sc1ccccc1-2 | 12.5 mg/kg | 233% | – | > 6.7 | – | – | 0.022 µM
16 | CCN(CC)CCn1nc2c3c(c(N)ccc31)Sc1cc(O)ccc1-2 | – | – | – | – | – | – | 0.19 µM
17 | CCN(CC)CCn1nc2c3c(c(NCCNCCO)ccc31)Sc1ccc(OC)cc1-2.Cl | 25 mg/kg | – | – | 3.2 | – | – | 0.2 µM
18 | CCN(CC)CCn1nc2c3c(c(NC(=O)CN)ccc31)Sc1ccccc1-2.Cl.O | 20 mg/kg | 184% | – | 2.4 | – | – | 0.015 µM
19 | CCN(CC)CCn1nc2c3c(c(NCCN4CCOC4=O)ccc31)Sc1ccccc1-2 | 100 mg/kg | – | – | 6 | – | – | 0.81 µM
20 | CCN(CC)CCn1nc2c3c(c(NCCCN)ccc31)Sc1ccccc1-2.Cl.O | 50 mg/kg | 262% | – | > 6.6 | – | – | 0.26 µM
21 | O=S1(=O)c2ccccc2-c2nn(CCNCCO)c3ccc(Cl)c1c23 | – | – | – | – | – | – | 0.92 µM
22 | CCN(CC)CCNc1ccc2c3c(nn2CCN(CC)CC)-c2ccccc2S(=O)(=O)c13 | 12.5 mg/kg | 101% | Not Active | -1.6 | – | – | –
23 | CC(=O)NCCn1nc2c3c(c(N)ccc31)Sc1ccccc1-2.Cl | 100 mg/kg | 100% | Not Active | -1.7 | – | – | –
24 | CCN(CC)CCn1nc2c3c(c(NC(=O)CN)ccc31)Sc1cc(O)ccc1-2.Cl.O | 100 mg/kg | 195% | – | – | – | – | 0.14 µM
25 | CCN(CC)CCn1nc2c3c(c(NCCNC(=O)OC(C)(C)C)ccc31)Sc1cccc(OC)c1-2 | – | – | Not Active | – | – | – | –
